Experimental data as given in ChEMBL document CHEMBL1140901, “Discovery of novel arylethynyltriazole ribonucleosides with selective and effective antiviral and antiproliferative activity” (J Med Chem, 2009).
Calls of active or inactive are those of the source. The calls are words filed in the database; no cut-off is given here.

Columns and labels:
[1] = Cytotoxicity against human Huh-9-13 cells; format: cell-based
Procedure, shortened: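 Huh-9-13 replicon cells were seeded at 5000/well in DMEM with 2% FCS and 1000 µg/mL G418 and incubated 24 h at 37 °C. They then received 3-fold serial compound dilutions in G418-free medium for 4 days at 37 °C. CC₅₀ is the µM concentration inhibiting Huh cell proliferation by 50%, given as mean ± SE (n ≥ 3).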

Hepatitis C virus [2] = experiment: Antiviral activity against HCV in human HuH6 cells assessed as inhibition of replicon replication; format: functional, organism-based, Hepacivirus hominis; conditions: HuH-6
Procedure, shortened: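 Huh-6 replicon cells seeded 15 000/well and treated with serial compound dilutions as for Huh-9-13. Incubated 3 days at 37 °C, then lysed in cells-to-cDNA buffer. Replicon RNA quantified by real-time PCR. EC50 is 50% drop in HCV RNA versus untreated control; mean ± SE, n ≥ 3.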

[3] = Cytotoxicity against human HuH6 cells; format: cell-based
Procedure, shortened: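 Huh-6 replicon cells were seeded at 15 000/well, handled as for Huh-9-13 (2% FCS DMEM, 3-fold serial dilutions without G418), and incubated 3 days at 37 °C. CC₅₀ is the µM concentration inhibiting Huh cell proliferation by 50%, given as mean ± SE (n ≥ 3).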

Hepatitis C virus [4] = experiment: Antiviral activity against HCV in human Huh9.13 cells assessed as inhibition of replicon replication; format: functional, organism-based, Hepacivirus hominis
Procedure, shortened: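 Huh-9-13 replicon cells seeded 5000/well in DMEM with 2% FCS and 1000 µg/mL G418. After 24 h at 37 °C, 3-fold serial dilutions given without G418 for 4 days. Cells washed and lysed, replicon RNA quantified by real-time PCR. EC50 is 50% drop in HCV RNA versus untreated control; mean ± SE, n ≥ 3.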

[5] = Cytotoxicity against human HuH5.2 cells; format: cell-based, Huh-5-2
Procedure, shortened: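 Huh-5-2 replicon cells were seeded at 5000/well in DMEM with 2% FCS and 250 µg/mL G418 and kept 24 h at 37 °C (5% CO₂). They were then exposed to 3-fold serial dilutions in medium without G418 for 4 days at 37 °C. CC₅₀ is the µM concentration inhibiting Huh cell proliferation by 50%, given as mean ± SE (n ≥ 3).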

Hepatitis C virus [6] = experiment: Antiviral activity against HCV in human HuH5.2 cells assessed as inhibition of replicon replication; format: functional, organism-based, Hepacivirus hominis; conditions: Huh-5-2
Procedure, shortened: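 Huh-5-2 replicon cells seeded 5000/well in DMEM with 2% FCS and 250 µg/mL G418. After 24 h at 37 °C, 3-fold serial dilutions given in DMEM without G418. Incubated 4 days at 37 °C. Replicon read as luciferase activity (Steady-Glo). EC50 is 50% inhibition of replication; mean ± SE, n ≥ 3.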

MIA PaCa-2 [7] = experiment: Antiproliferative activity against human MIAPaCa2 cells by MTT assay; format: functional, cell-based
Procedure, shortened: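 MiaPaCa-2 pancreatic cancer cells in DMEM with 10% FBS, seeded at 15 000/well and allowed to attach overnight. Medium was then replaced with fresh medium containing compound, or medium alone as control. Cells were incubated for 48 h at 37 °C with 5% CO₂, and viable cells were counted by MTT colorimetric assay.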

MIA PaCa-2 [8] = experiment: Antitumor activity against human MIAPaCa2 cells transfected mouse assessed as reduction of tumor volume at 150 mg/kg, ip administered every 3 days for 4 weeks measured after 2 weeks; format: functional; set-up: scale not given: the % may be the effect or the level left; conditions: route intraperitoneal
Procedure, shortened: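 Male nude mice, 6 weeks old, inoculated subcutaneously with about 1 × 10⁷ MiaPaCa-2 cells plus 0.1 mL Matrigel. At 100 mm³ tumours, mice randomised; untreated mice served as control; five per group. Tumour volume measured weekly as length × width × depth × 0.5236. Mean ± SE, Student's t test.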

MIA PaCa-2 [9] = experiment: Induction of apoptosis in human MIAPaCa2 cells assessed as increase in caspase 3/7 activation after 48 hrs; format: functional
Procedure, shortened: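 MiaPaCa-2 cells seeded 15 000/well; 24 h later treated 48 h. Caspase-3/7 measured by cleavage of fluorogenic Z-DEVD-R110 substrate (Apo-ONE reagent). Reagent incubated 30 min at room temperature, then fluorescence read. Triplicate; mean ± SE, n = 3.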

MIA PaCa-2 [10] = experiment: Antiproliferative activity against human MIAPaCa2 cells after 2 days by MTT assay; format: functional
Procedure, shortened: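 MiaPaCa-2 cells in DMEM with 10% FBS, seeded 15 000/well and left to attach overnight. Medium then replaced with compound at different concentrations, untreated medium as control. Incubated 48 h at 37 °C, 5% CO2. Viable cells read by MTT colorimetric assay.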

MIA PaCa-2 [11] = experiment: Cell clycle arrest in human MIAPaCa2 cells assessed as increase in sub-G1/G0 fraction after 48 hrs by flow cytometry analysis; format: functional
Procedure, shortened: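 MiaPaCa-2 cells seeded at 10⁶ per 10 cm dish and left overnight. Treated 48 h, untreated as negative control. Cells trypsinised, fixed overnight in cold 70% ethanol at 4 °C, treated with RNase (500 µg/mL) and stained with propidium iodide (50 µg/mL). Sub-G1/G0 ratio read by flow cytometry on 10⁶ cells. Run in triplicate.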

MIA PaCa-2 [12] = experiment: Induction of apoptosis in human MIAPaCa2 cells assessed as increase in DNA/histone nucleosome release into cytoplasm after 48 hrs by ELISA; format: functional
Procedure, shortened: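 MiaPaCa-2 cells seeded 15 000/well for 24 h, then treated 48 h, untreated as control. Lysate supernatant captured on streptavidin plate with biotin anti-histone and peroxidase anti-DNA antibodies, 2 h at room temperature. After washing, peroxidase substrate added for 20 min, read at 405/490 nm. Result given as fold absorbance over control. Triplicate.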

Structure (SMILES) | CC50 [1] | EC50 (Hepatitis C virus [2]) | CC50 [3] | EC50 (Hepatitis C virus [4]) | CC50 [5] | EC50 (Hepatitis C virus [6]) | Activity (MIA PaCa-2 [7]) | Activity (MIA PaCa-2 [8]) | fold change (FC) (MIA PaCa-2 [9]) | inhibition (INH) (MIA PaCa-2 [10]) | fold change (FC) (MIA PaCa-2 [11]) | fold change (FC) (MIA PaCa-2 [12])
NC(=O)c1nc(C#Cc2ccc(F)cc2)n(COCCO)n1 | > 160 µM | 95.3 µM | 132 µM | 125 µM | > 160 µM | 72.3 µM | – | – | – | – | – | –
NC(=O)c1nc(C#Cc2ccccc2)n(COCCO)n1 | > 170 µM | 112 µM | > 170 µM | > 164 µM | > 170 µM | 62.9 µM | – | – | – | – | – | –
NC(=O)c1nc(C#Cc2ccc(C(F)(F)F)cc2)n(COCCO)n1 | 79 µM | 50.8 µM | 87.5 µM | 36.7 µM | – | 14.1 µM | inactive | – | – | – | – | –
COC(=O)c1nc(C#CC2(O)CCCC2)n([C@@H]2O[C@H](COC(C)=O)[C@@H](OC(C)=O)[C@H]2OC(C)=O)n1 | > 105 µM | 25.1 µM | > 105 µM | 54.3 µM | > 105 µM | 52.3 µM | – | – | – | – | – | –
COC(=O)c1nc(C#Cc2ccc(C(F)(F)F)cc2)n([C@@H]2O[C@H](COC(C)=O)[C@@H](OC(C)=O)[C@H]2OC(C)=O)n1 | – | – | – | – | – | – | – | 60% | 6.8 | 59% | 3 | 3
NC(=O)c1nc(C#Cc2ccc(C(F)(F)F)cc2)n([C@@H]2O[C@H](CO)[C@@H](O)[C@H]2O)n1 | > 120 µM | 43.7 µM | > 120 µM | 19.4 µM | 82.5 µM | 17.7 µM | – | – | – | – | – | –
Nc1ccn([C@@H]2O[C@H](CO)[C@@H](O)C2(F)F)c(=O)n1 [GEMCITABINE] | – | – | – | – | – | – | – | – | 2 | 29% | – | –
NC(=O)c1ncn([C@@H]2O[C@H](CO)[C@@H](O)[C@H]2O)n1 [RIBAVIRIN] | 229 µM | 33 µM | > 100 µM | 84 µM | – | 28.7 µM | – | – | – | – | – | –
